# Legend:
# Details in all cases: stereoisomer not certain
# UniProt A2ATE5 = molecular target: T1, UniProt A2ATE5
# T1 sequence (whole entry): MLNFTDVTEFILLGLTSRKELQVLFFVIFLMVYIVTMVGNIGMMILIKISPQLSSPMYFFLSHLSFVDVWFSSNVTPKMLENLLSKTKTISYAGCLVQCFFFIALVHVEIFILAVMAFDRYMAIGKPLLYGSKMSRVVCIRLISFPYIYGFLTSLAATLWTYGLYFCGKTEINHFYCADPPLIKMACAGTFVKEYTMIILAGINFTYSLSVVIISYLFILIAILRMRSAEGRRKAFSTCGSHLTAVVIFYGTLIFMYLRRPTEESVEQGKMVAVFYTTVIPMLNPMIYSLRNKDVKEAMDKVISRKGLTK
# Outline: (§1)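 Each receptor–molecule pair is labelled responsive or non-responsive (inactive) according to whether the original authors judged the measured signal statistically different from baseline. The data were taken from the main text and supplementary material of published papers and checked for typos and inconsistencies. Assay methods differed by source, with transient luciferase assays in mammalian cell lines being common.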
# UniProt A2AVB0 = molecular target: T2, UniProt A2AVB0
# T2 sequence (whole entry): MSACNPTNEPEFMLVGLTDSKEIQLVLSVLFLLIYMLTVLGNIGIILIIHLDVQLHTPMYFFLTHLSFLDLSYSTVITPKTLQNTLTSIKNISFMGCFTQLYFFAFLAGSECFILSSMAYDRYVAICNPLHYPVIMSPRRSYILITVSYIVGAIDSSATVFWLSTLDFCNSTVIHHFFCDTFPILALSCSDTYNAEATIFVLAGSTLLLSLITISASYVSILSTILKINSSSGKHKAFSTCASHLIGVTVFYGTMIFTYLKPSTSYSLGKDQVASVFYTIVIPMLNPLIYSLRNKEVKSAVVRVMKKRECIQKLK
# Outline: as §1
# UniProt E9PVX1 = molecular target: T3, UniProt E9PVX1
# T3 sequence (whole entry): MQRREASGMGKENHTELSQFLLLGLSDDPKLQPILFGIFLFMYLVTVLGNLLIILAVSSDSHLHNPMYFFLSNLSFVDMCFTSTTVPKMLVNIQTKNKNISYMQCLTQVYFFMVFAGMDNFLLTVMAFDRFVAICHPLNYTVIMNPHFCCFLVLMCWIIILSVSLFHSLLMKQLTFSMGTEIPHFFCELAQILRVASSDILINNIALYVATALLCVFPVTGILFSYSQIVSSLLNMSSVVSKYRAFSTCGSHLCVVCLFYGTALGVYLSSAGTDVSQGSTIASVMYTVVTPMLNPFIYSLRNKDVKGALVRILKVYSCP
# Outline: as §1
# UniProt A2AVB5 = molecular target: T4, UniProt A2AVB5
# T4 sequence (whole entry): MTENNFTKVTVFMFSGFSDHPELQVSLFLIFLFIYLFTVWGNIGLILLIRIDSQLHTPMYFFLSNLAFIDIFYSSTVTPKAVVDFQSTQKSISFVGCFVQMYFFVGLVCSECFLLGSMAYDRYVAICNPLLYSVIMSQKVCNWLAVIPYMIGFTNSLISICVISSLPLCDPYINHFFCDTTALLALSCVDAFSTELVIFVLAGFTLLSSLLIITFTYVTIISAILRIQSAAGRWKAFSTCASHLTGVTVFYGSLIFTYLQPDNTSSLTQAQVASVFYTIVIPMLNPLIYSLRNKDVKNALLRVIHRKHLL
# Outline: as §1
# UniProt B2RVX8 = molecular target: T5, UniProt B2RVX8
# T5 sequence (whole entry): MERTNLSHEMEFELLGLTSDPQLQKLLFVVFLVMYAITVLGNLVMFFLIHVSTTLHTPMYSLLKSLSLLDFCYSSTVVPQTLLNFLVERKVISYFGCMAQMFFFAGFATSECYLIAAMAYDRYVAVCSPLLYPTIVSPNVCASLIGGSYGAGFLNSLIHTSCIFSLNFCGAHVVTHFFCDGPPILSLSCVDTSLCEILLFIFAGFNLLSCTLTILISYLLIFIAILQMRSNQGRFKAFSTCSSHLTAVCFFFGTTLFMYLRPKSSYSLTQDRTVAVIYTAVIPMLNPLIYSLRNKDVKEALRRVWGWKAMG
# Outline: as §1
# UniProt E9PX47 = molecular target: T6, UniProt E9PX47
# T6 sequence (whole entry): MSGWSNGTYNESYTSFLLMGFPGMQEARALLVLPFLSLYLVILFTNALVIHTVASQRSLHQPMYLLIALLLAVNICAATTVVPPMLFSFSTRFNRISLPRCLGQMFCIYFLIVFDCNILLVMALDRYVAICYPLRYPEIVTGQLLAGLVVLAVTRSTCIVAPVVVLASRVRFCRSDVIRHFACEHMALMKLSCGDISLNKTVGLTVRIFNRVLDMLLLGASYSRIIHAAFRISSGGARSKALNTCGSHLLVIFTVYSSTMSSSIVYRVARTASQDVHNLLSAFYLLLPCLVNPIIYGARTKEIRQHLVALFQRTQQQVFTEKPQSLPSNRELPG
# Outline: as §1
# UniProt E1BM68 = molecular target: T7, UniProt E1BM68
# T7 sequence (whole entry): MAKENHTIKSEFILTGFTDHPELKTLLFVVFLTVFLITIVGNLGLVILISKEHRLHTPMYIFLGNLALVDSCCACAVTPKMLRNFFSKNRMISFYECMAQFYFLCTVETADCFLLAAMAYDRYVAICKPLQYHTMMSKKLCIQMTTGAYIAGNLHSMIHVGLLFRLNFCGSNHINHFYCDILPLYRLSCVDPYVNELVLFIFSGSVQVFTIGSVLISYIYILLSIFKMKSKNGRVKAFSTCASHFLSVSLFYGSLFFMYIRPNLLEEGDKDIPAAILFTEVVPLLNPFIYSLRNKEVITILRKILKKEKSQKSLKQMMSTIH
# Outline: as §1
# 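Note: active if original authors judged signal statistically different from baseline.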
structure (smiles),measurement,setting,value
CCCCCCCCCCOC(C)=O,odorant receptor agonist call,UniProt A2ATE5,inactive
same,odorant receptor agonist call,UniProt A2AVB0,inactive
same,odorant receptor agonist call,UniProt E9PVX1,inactive
CCCCCCCCCO,odorant receptor agonist call,UniProt A2ATE5,inactive
same,odorant receptor agonist call,UniProt A2AVB0,inactive
same,odorant receptor agonist call,UniProt A2AVB5,inactive
same,odorant receptor agonist call,UniProt B2RVX8,inactive
same,odorant receptor agonist call,UniProt E9PVX1,inactive
same,odorant receptor agonist call,UniProt E9PX47,inactive
CCCC(C)C(=O)OCC (stereo not given),odorant receptor agonist call,UniProt A2ATE5,inactive
same,odorant receptor agonist call,UniProt A2AVB0,inactive
same,odorant receptor agonist call,UniProt E9PVX1,inactive
C=C1C2CCC(C2)C1(C)C (stereo not given),odorant receptor agonist call,UniProt A2ATE5,inactive
same,odorant receptor agonist call,UniProt A2AVB0,inactive
same,odorant receptor agonist call,UniProt E9PVX1,inactive
CCN(CC)CC,odorant receptor agonist call,UniProt A2ATE5,inactive
same,odorant receptor agonist call,UniProt A2AVB0,inactive
same,odorant receptor agonist call,UniProt E9PVX1,inactive
COC(OC)c1ccccc1,odorant receptor agonist call,UniProt A2ATE5,inactive
same,odorant receptor agonist call,UniProt A2AVB0,inactive
same,odorant receptor agonist call,UniProt E9PVX1,inactive
CC=Cc1ccc(OC)cc1,odorant receptor agonist call,UniProt A2ATE5,inactive
same,odorant receptor agonist call,UniProt A2AVB0,inactive
same,odorant receptor agonist call,UniProt E9PVX1,inactive
CCCCCCC(C)O (stereo not given),odorant receptor agonist call,UniProt A2ATE5,inactive
same,odorant receptor agonist call,UniProt A2AVB0,inactive
same,odorant receptor agonist call,UniProt E9PVX1,inactive
Cc1cncc(C)n1,odorant receptor agonist call,UniProt E1BM68,active
CCc1nccnc1C,odorant receptor agonist call,UniProt E1BM68,active
CCc1occc(=O)c1O,odorant receptor agonist call,UniProt A2ATE5,active
same,odorant receptor agonist call,UniProt A2AVB0,inactive
same,odorant receptor agonist call,UniProt E9PVX1,inactive
CC1=NC(C)C(C)S1 (stereo not given),odorant receptor agonist call,UniProt E1BM68,active
C1CCOCC1,odorant receptor agonist call,UniProt A2ATE5,inactive
same,odorant receptor agonist call,UniProt A2AVB0,inactive
same,odorant receptor agonist call,UniProt E9PVX1,inactive
CCCCCCCC(=O)[O-].[H+],odorant receptor agonist call,UniProt A2AVB5,inactive
same,odorant receptor agonist call,UniProt B2RVX8,inactive
same,odorant receptor agonist call,UniProt E9PX47,inactive
CCCCCOC(=O)CCC,odorant receptor agonist call,UniProt A2ATE5,inactive
same,odorant receptor agonist call,UniProt A2AVB0,inactive
same,odorant receptor agonist call,UniProt E9PVX1,inactive
C=Cc1cnccn1,odorant receptor agonist call,UniProt E1BM68,active
CCCCCCC(=O)[O-].[H+],odorant receptor agonist call,UniProt A2AVB5,inactive
same,odorant receptor agonist call,UniProt B2RVX8,inactive
same,odorant receptor agonist call,UniProt E9PX47,inactive
Cc1cnc(C)cn1,odorant receptor agonist call,UniProt E1BM68,active
CC(=O)c1nccnc1C,odorant receptor agonist call,UniProt E1BM68,active
COC1=C(C)OC(C)C1=O (stereo not given),odorant receptor agonist call,UniProt E1BM68,inactive
Cc1cnccn1,odorant receptor agonist call,UniProt E1BM68,active
CCCCCO,odorant receptor agonist call,UniProt A2AVB5,inactive
same,odorant receptor agonist call,UniProt B2RVX8,inactive
CCCCOC(=O)CCC,odorant receptor agonist call,UniProt E9PX47,inactive
CCCCCC(C=O)=Cc1ccccc1,odorant receptor agonist call,UniProt A2ATE5,inactive
same,odorant receptor agonist call,UniProt A2AVB0,inactive
same,odorant receptor agonist call,UniProt E9PVX1,inactive
C=C(C)C1CCC(C)C(O)C1 (stereo not given),odorant receptor agonist call,UniProt A2ATE5,inactive
same,odorant receptor agonist call,UniProt A2AVB0,inactive
same,odorant receptor agonist call,UniProt E9PVX1,inactive
CC(=O)C1(C)CC2=C(CCCC2(C)C)CC1C (stereo not given),odorant receptor agonist call,UniProt A2ATE5,inactive
same,odorant receptor agonist call,UniProt A2AVB0,inactive
same,odorant receptor agonist call,UniProt E9PVX1,inactive
CCCC(C)=O,odorant receptor agonist call,UniProt A2AVB5,inactive
same,odorant receptor agonist call,UniProt B2RVX8,inactive
same,odorant receptor agonist call,UniProt E9PX47,inactive
CCC(C(=O)O)c1ccccc1 (stereo not given),odorant receptor agonist call,UniProt A2AVB5,inactive
same,odorant receptor agonist call,UniProt B2RVX8,inactive
CCCCC=O,odorant receptor agonist call,UniProt A2ATE5,inactive
same,odorant receptor agonist call,UniProt A2AVB0,inactive
same,odorant receptor agonist call,UniProt E9PVX1,inactive
same,odorant receptor agonist call,UniProt E9PX47,inactive
CCc1nccnc1OC,odorant receptor agonist call,UniProt E1BM68,active
Cc1cnc(C)c(C)n1,odorant receptor agonist call,UniProt E1BM68,active
CCc1nccnc1C(C)=O,odorant receptor agonist call,UniProt E1BM68,active
O=C([O-])CCCCCCCC(=O)[O-].[H+].[H+],odorant receptor agonist call,UniProt A2ATE5,inactive
same,odorant receptor agonist call,UniProt A2AVB0,inactive
same,odorant receptor agonist call,UniProt E9PVX1,inactive
same,odorant receptor agonist call,UniProt E9PX47,active
CCCCOC(=O)C(C)OC(=O)CCC (stereo not given),odorant receptor agonist call,UniProt A2AVB5,inactive
same,odorant receptor agonist call,UniProt B2RVX8,inactive
Cc1nccnc1C,odorant receptor agonist call,UniProt E1BM68,active
CC(=O)c1cnccn1,odorant receptor agonist call,UniProt E1BM68,active
CCc1cnc(C)c(C)n1,odorant receptor agonist call,UniProt E1BM68,inactive
COc1nccnc1CC(C)C,odorant receptor agonist call,UniProt E1BM68,active
Cc1ccccc1OC(=O)C(C)C,odorant receptor agonist call,UniProt A2ATE5,inactive
same,odorant receptor agonist call,UniProt A2AVB0,inactive
same,odorant receptor agonist call,UniProt E9PVX1,inactive
CCCCCCCCC=CC=O,odorant receptor agonist call,UniProt A2ATE5,inactive
same,odorant receptor agonist call,UniProt A2AVB0,inactive
same,odorant receptor agonist call,UniProt E9PVX1,inactive
C=C(CC)CCCC(C)(C)O,odorant receptor agonist call,UniProt A2ATE5,inactive
same,odorant receptor agonist call,UniProt A2AVB0,inactive
same,odorant receptor agonist call,UniProt E9PVX1,inactive
CC(C)CCN,odorant receptor agonist call,UniProt A2ATE5,inactive
same,odorant receptor agonist call,UniProt A2AVB0,inactive
same,odorant receptor agonist call,UniProt E9PVX1,inactive
O=C(OCc1ccccc1)c1ccccc1O,odorant receptor agonist call,UniProt A2ATE5,inactive
same,odorant receptor agonist call,UniProt A2AVB0,inactive
same,odorant receptor agonist call,UniProt E9PVX1,inactive
CC1CCc2nccnc21 (stereo not given),odorant receptor agonist call,UniProt E1BM68,active
